{"source": "ChEMBL document CHEMBL1124794", "about": "“Synthesis, chemistry, and antineoplastic activity of alpha-halopyridinium salts: potential pyridone prodrugs of acylated vinylogous carbinolamine tumor inhibitors” (J Med Chem, 1990)", "key": {"[1]": {"test": "Hydrolysis were done at 25 degree C in 0.05 M phosphate buffer (pH 7.4)", "assay_type": "ADME", "summary_of_the_method": "(§1)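 Model pyridinium salts were hydrolysed to pyridones at 25 °C in 0.05 M phosphate buffer, pH 7.4. Decay of the pyridinium UV absorption maximum was monitored over time, giving pseudo-first-order k_obs and half-life.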"}, "[2]": {"test": "Half life of the compound", "assay_type": "ADME"}, "P388 [3]": {"test_system": "P388", "test": "In vivo activity against P388 Lymphocytic Leukemia in CD2F1 mice at the dose of 12.5 mg/kg, activity expressed as body weight difference", "assay_type": "functional, Mus musculus", "summary_of_the_method": "(§2)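 CD2F1 mice were inoculated with ascitic fluid holding ca. 10^6 P388 cells. Drug was given daily from 24 h after inoculation, from solutions or suspensions made fresh each day, some as a saline suspension. TDS is survivors/initial animals on day 5. BWD is body weight on day 5 minus day 1. %T/C compares median survival of treated and control mice.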"}, "P388 [4]": {"test_system": "P388", "test": "In vivo activity against P388 Lymphocytic Leukemia in CD2F1 mice at the dose of 25 mg/kg, activity expressed as body weight difference", "assay_type": "functional, Mus musculus", "summary_of_the_method": "as §2"}, "P388 [5]": {"test_system": "P388", "test": "In vivo activity against P388 Lymphocytic Leukemia in CD2F1 mice at the dose of 6.2 mg/kg, activity expressed as body weight difference", "assay_type": "functional, Mus musculus", "summary_of_the_method": "as §2"}, "P388 [6]": {"test_system": "P388", "test": "In vivo activity against P388 Lymphocytic Leukemia in CD2F1 mice at the dose of 6.2 mg/kg, activity expressed as % T/C", "assay_type": "functional, Mus musculus", "summary_of_the_method": "as §2"}, "P388 [7]": {"test_system": "P388", "test": "In vivo activity against P388 Lymphocytic Leukemia in CD2F1 mice at the dose of 12.5 mg/kg, activity expressed as TDS; 4/4", "assay_type": "functional, Mus musculus", "summary_of_the_method": "as §2"}, "P388 [8]": {"test_system": "P388", "test": "In vivo activity against P388 Lymphocytic Leukemia in CD2F1 mice at the dose of 25 mg/kg, activity expressed as TDS; 4/4", "assay_type": "functional, Mus musculus", "summary_of_the_method": "as §2"}, "P388 [9]": {"test_system": "P388", "test": "In vivo activity against P388 Lymphocytic Leukemia in CD2F1 mice at the dose of 50 mg/kg, activity expressed as TDS; 0/4", "assay_type": "functional, Mus musculus", "summary_of_the_method": "as §2"}, "P388 [10]": {"test_system": "P388", "test": "In vivo activity against P388 Lymphocytic Leukemia in CD2F1 mice at the dose of 6.2 mg/kg, activity expressed as TDS; 4/4", "assay_type": "functional, Mus musculus", "summary_of_the_method": "as §2"}, "P388 [11]": {"test_system": "P388", "test": "In vivo activity against P388 Lymphocytic Leukemia in CD2F1 mice at the dose of 12.5 mg/kg, activity expressed as % T/C", "assay_type": "functional, Mus musculus", "summary_of_the_method": "as §2"}, "P388 [12]": {"test_system": "P388", "test": "In vivo activity against P388 Lymphocytic Leukemia in CD2F1 mice at the dose of 25 mg/kg, activity expressed as % T/C", "assay_type": "functional, Mus musculus", "summary_of_the_method": "as §2"}, "[13]": {"test": "Hydrolysis at 25 degree C in 0.05 M phosphate buffer (pH 7.4); the rate was too fast to measure these conditions.", "assay_type": "ADME", "summary_of_the_method": "as §1"}, "P388 [14]": {"test_system": "P388", "test": "In vivo activity against P388 Lymphocytic Leukemia in CD2F1 mice at the dose of 100 mg/kg, activity expressed as body weight difference", "assay_type": "functional, Mus musculus", "summary_of_the_method": "as §2"}, "P388 [15]": {"test_system": "P388", "test": "In vivo activity against P388 Lymphocytic Leukemia in CD2F1 mice at the dose of 50 mg/kg, activity expressed as body weight difference", "assay_type": "functional, Mus musculus", "summary_of_the_method": "as §2"}, "P388 [16]": {"test_system": "P388", "test": "In vivo activity against P388 Lymphocytic Leukemia in CD2F1 mice at the dose of 50 mg/kg, activity expressed as % T/C", "assay_type": "functional, Mus musculus", "summary_of_the_method": "as §2"}, "P388 [17]": {"test_system": "P388", "test": "In vivo activity against P388 Lymphocytic Leukemia in CD2F1 mice at the dose of 12.5 mg/kg, activity expressed as TDS; 6/6", "assay_type": "functional, Mus musculus", "summary_of_the_method": "as §2"}, "P388 [18]": {"test_system": "P388", "test": "In vivo activity against P388 Lymphocytic Leukemia in CD2F1 mice at the dose of 200 mg/kg, activity expressed as TDS; 0/6", "assay_type": "functional, Mus musculus", "summary_of_the_method": "as §2"}, "P388 [19]": {"test_system": "P388", "test": "In vivo activity against P388 Lymphocytic Leukemia in CD2F1 mice at the dose of 25 mg/kg, activity expressed as TDS; 6/6", "assay_type": "functional, Mus musculus", "summary_of_the_method": "as §2"}, "P388 [20]": {"test_system": "P388", "test": "In vivo activity against P388 Lymphocytic Leukemia in CD2F1 mice at the dose of 50 mg/kg, activity expressed as TDS; 6/6", "assay_type": "functional, Mus musculus", "summary_of_the_method": "as §2"}, "P388 [21]": {"test_system": "P388", "test": "In vivo activity against P388 Lymphocytic Leukemia in CD2F1 mice at the dose of 100 mg/kg, activity expressed as KE", "assay_type": "functional, Mus musculus"}, "P388 [22]": {"test_system": "P388", "test": "In vivo activity against P388 Lymphocytic Leukemia in CD2F1 mice at the dose of 12.5 mg/kg, activity expressed as KE", "assay_type": "functional, Mus musculus"}, "P388 [23]": {"test_system": "P388", "test": "In vivo activity against P388 Lymphocytic Leukemia in CD2F1 mice at the dose of 25 mg/kg, activity expressed as KE", "assay_type": "functional, Mus musculus"}, "P388 [24]": {"test_system": "P388", "test": "In vivo activity against P388 Lymphocytic Leukemia in CD2F1 mice at the dose of 50 mg/kg, activity expressed as KE", "assay_type": "functional, Mus musculus"}, "P388 [25]": {"test_system": "P388", "test": "In vivo activity against P388 Lymphocytic Leukemia in CD2F1 mice at the dose of 100 mg/kg, activity expressed as TDS", "assay_type": "functional, Mus musculus", "summary_of_the_method": "as §2"}, "P388 [26]": {"test_system": "P388", "test": "In vivo activity against P388 Lymphocytic Leukemia in CD2F1 mice at the dose of 100 mg/kg, activity expressed as % T/C", "assay_type": "functional, Mus musculus", "summary_of_the_method": "as §2"}}, "data": [{"smiles": "Cc1ccc(Cl)[n+](C)c1.O=S(=O)([O-])C(F)(F)F", "values": [{"measurement": "K obs", "setting": "[1]", "result": 0.000708, "unit": "min⁻¹"}, {"measurement": "half-life", "setting": "[2]", "result": 269, "unit": "h"}]}, {"smiles": "CC(C)NC(=O)OCc1c(COC(=O)NC(C)C)c(-c2ccc(Cl)[n+](C)c2)n2c1CCC2.[I-]", "values": [{"measurement": "BWD", "setting": "P388 [3]", "result": 0.1, "unit": "g"}, {"measurement": "BWD", "setting": "P388 [4]", "result": -1.1, "unit": "g"}, {"measurement": "BWD", "setting": "P388 [5]", "result": -0.4, "unit": "g"}, {"measurement": "T/C", "setting": "P388 [6]", "result": 98, "unit": "%"}, {"measurement": "TDS", "setting": "P388 [7]", "result": 4}, {"measurement": "TDS", "setting": "P388 [8]", "result": 4}, {"measurement": "TDS", "setting": "P388 [9]", "result": 0}, {"measurement": "TDS", "setting": "P388 [10]", "result": 4}, {"measurement": "T/C", "setting": "P388 [11]", "result": 102, "unit": "%"}, {"measurement": "T/C", "setting": "P388 [12]", "result": 109, "unit": "%"}]}, {"smiles": "CCOC(=O)c1cc[n+](C)c(Cl)c1.O=S(=O)([O-])C(F)(F)F", "values": [{"measurement": "K obs", "setting": "[1]", "result": 0.055, "unit": "min⁻¹"}, {"measurement": "half-life", "setting": "[2]", "result": 6, "unit": "h"}]}, {"smiles": "CCOC(=O)c1cc[n+](C)c(F)c1.O=S(=O)([O-])C(F)(F)F", "values": [{"measurement": "K obs", "setting": "[13]", "result": "Rate too fast"}]}, {"smiles": "Cc1cc(Br)c(Cl)[n+](C)c1.O=S(=O)([O-])C(F)(F)F", "values": [{"measurement": "K obs", "setting": "[1]", "result": 0.041, "unit": "min⁻¹"}, {"measurement": "half-life", "setting": "[2]", "result": 17, "unit": "h"}]}, {"smiles": "CC(C)NC(=O)OCc1c(COC(=O)NC(C)C)c(-c2cc[n+](C)c(Cl)c2)n2c1CCC2.[I-]", "values": [{"measurement": "BWD", "setting": "P388 [14]", "result": -0.8, "unit": "g"}, {"measurement": "BWD", "setting": "P388 [3]", "result": -0.1, "unit": "g"}, {"measurement": "BWD", "setting": "P388 [4]", "result": 0.4, "unit": "g"}, {"measurement": "BWD", "setting": "P388 [15]", "result": -0.5, "unit": "g"}, {"measurement": "T/C", "setting": "P388 [16]", "result": 112, "unit": "%"}, {"measurement": "TDS", "setting": "P388 [17]", "result": 6}, {"measurement": "TDS", "setting": "P388 [18]", "result": 0}, {"measurement": "TDS", "setting": "P388 [19]", "result": 6}, {"measurement": "TDS", "setting": "P388 [20]", "result": 6}, {"measurement": "KE", "setting": "P388 [21]", "result": -1.07}, {"measurement": "KE", "setting": "P388 [22]", "result": -1.56}, {"measurement": "KE", "setting": "P388 [23]", "result": -1.56}, {"measurement": "KE", "setting": "P388 [24]", "result": -1.44}, {"measurement": "T/C", "setting": "P388 [11]", "result": 103, "unit": "%"}, {"measurement": "T/C", "setting": "P388 [12]", "result": 103, "unit": "%"}, {"measurement": "TDS", "setting": "P388 [25]", "result": 6}, {"measurement": "T/C", "setting": "P388 [26]", "result": 121, "unit": "%"}]}]}
